Data as given in article PMC6589987 (Therapeutic Advances in Chronic Disease, 2019).
Entries after “also recorded” stand apart in the source; their conditions may differ. Read-outs that look alike come from different tables or passages of the source.

Legend:
[1] = cited from earlier work
[2] = Delivered dose and fine particle dose from the Cyclops inhaler; assay type: physicochemical; settings: at 4 kPa; laser diffraction
Summary of the method: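 Residue left in the inhaler after each patient inhalation was measured by UV spectrophotometry. Delivered dose was calculated as blister dose minus inhaler residue. Fine particle dose (<5 µm) was measured by laser diffraction at 4 kPa.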

[3] = Plasma levodopa pharmacokinetics after inhaled; assay type: in vivo, human; settings: for AUC: inhaled or intranasal
Summary of the method: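 Eight Parkinson's patients, not in the off state, got single morning doses at least 7.5 h after their last home dose, fasting 60 min before to 60 min after. Oral doses were 100/25–250/62.5 mg with decarboxylase inhibitor, normalised to 100 mg. Plasma had glutathione added and was stored at −80°C, then assayed by LC-MS/MS (LOQ 1.0 nmol/l). Half-life came from Cmax and the last concentration.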

[4] = progressed, fluctuating patients; cited from earlier work
[5] = Airway tolerability: spirometry; assay type: in vivo, human
Summary of the method: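 Eight patients with Parkinson's disease (not off) inhaled dry-powder levodopa by mouth: 30 mg, then 60 mg (2 × 30 mg). At a third visit they took their regular oral levodopa/decarboxylase inhibitor. Visits were ≥7 days apart, in the morning, ≥7.5 h after the last home dose, with no food for 60 min either side. Spirometry (pneumotachograph, ATS/ERS) was done before and ±35 and 100 min after dosing. FEV1 drop >10% from baseline was deemed relevant. Cough and dyspnoea were queried each session (Borg scale).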

[6] = after subcutaneous injection; cited from earlier work

N[C@@H](Cc1ccc(O)c(O)c1)C(=O)O [levodopa, Levodopa]
plasma levodopa concentration ([1]; 10 min after 100 mg oral levodopa in the fasted state): around 150 ng/ml
absolute bioavailability ([1]; oral immediate-release levodopa combined with a decarboxylase inhibitor): approximately 85%
absolute bioavailability ([1]; oral immediate-release levodopa): 40–60%
fine particle dose (<5 µm) [2]: 45 % of the delivered dose
AUC ([3]; human, plasma, 30 mg): 9.69 ng·h/mL
AUC ([3]; human, plasma, 60 mg): 9.58 ng·h/mL
half-life ([3]; human, plasma, po, mean elimination half-life time, oral administration of levodopa plus decarboxylase inhibitor): 1.13 ± 0.343 h
elimination half-life ([3]; inhaled levodopa, both doses, range and mean): 0.967 h
time by which inhaled levodopa is absorbed faster in the blood plasma than oral ([3]; inhaled vs oral): up to 85 min
relative bioavailability of inhaled levodopa in comparison with oral levodopa ([3]; inhaled without carboxylase inhibitor vs oral with carboxylase inhibitor): 53%
mean elimination half-life time ([3]; oral administration of levodopa plus decarboxylase inhibitor): 1.13 h
increase in levodopa effect compartment concentration giving maximum effect on finger tapping [4]: 200 to 400 ng/mL
change in lung-function parameters (FEV1, FVC, MEF50) ([5]; after inhalation of 30 mg or 60 mg levodopa, spirometry ±35 and 100 min after administration): No significant change; also recorded: none of the patients
tolerability ([5]; after inhalation, 30 and 60 mg): well tolerated
change in lung-function parameters (FEV1, FVC, MEF50) ([5]; after oral administration of levodopa): No significant change
patients experiencing cough or dyspnoea ([5]; during or after inhalation): none of the patients

CN1CCc2cccc3c2[C@H]1Cc1ccc(O)c(O)c1-3 [apomorphine]
lag time to onset of effect [6]: > 20 min
